ChEMBL document CHEMBL1135780, “6-Chloro-3-alkylamino-4H-thieno[3,2-e]-1,2,4-thiadiazine 1,1-dioxide derivatives potently and selectively activate ATP sensitive potassium channels of pancreatic beta-cells” (J Med Chem, 2002)

Legend:
Rattus norvegicus [1] = species on record: Rattus norvegicus; assay: Ability to relax phenylephrine-contracted rat aorta rings; format: functional
Beta-TC6 [2] = assay: Maximum inhibition of glucose stimulated insulin release from mouse beta-TC6 cells at 10 uM in vitro.; format: functional
[3] = Changes in potassium fluxes assessed in the glucose responsive insulin-producing murine cell line beta-TC3; format: functional, cell-based, Mus musculus
Method in brief: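 βTC3 membrane potential read as DiBAC4(3) fluorescence at 0.01, 0.1, 1, 10 and 100 µM, four wells each. Signal normalized to each well's initial value and expressed as fractional fluorescence change over 45 min incubation. EC50 from four-parameter nonlinear fit; mean ± SEM of at least three independent experiments.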

Beta-TC6 [4] = assay: Ability to inhibit the release of insulin from the mouse beta-TC6 cell line; format: functional, cell-based
Method in brief: (§1)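 βTC6 cells, 5 × 10⁴/well, grown 3 days in DMEM + 10% FCS, 11 mM glucose, 20 mM Hepes. Washed twice in NN buffer with 0.1% BSA, preincubated 60 min, then 3 h with 22 mM glucose, 0.1 mM IBMX and serial compound dilutions. Insulin in supernatant measured by in-house ELISA (guinea pig anti-insulin, rat insulin standard). Reference compound as positive control.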

Rattus norvegicus [5] = species on record: Rattus norvegicus; assay: Reduction in plasma insulin in 30 min post-injection in rat; format: functional; set-up: concentration or dose not given beside the values
Method in brief: (§2)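 Postprandial male Sprague–Dawley rats, 280–320 g, under Hypnorm/Dormicum at 37 °C. 3 mg/kg iv bolus over 20 s via jugular cannula (0.3 mg/kg for one compound), dissolved in 0.15% NaOH and saline. Blood taken every 5–10 min from 15 min pre- to 30 min postinjection. Plasma insulin by ELISA, as % reduction from pre-dose level. 2–4 animals.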

[6] = target: T1, Sulfonylurea receptor 1, Kir6.2 (Homo sapiens, UniProt Q09428+Q14654); assay: (§3) Inhibition of [3H]glibenclamide binding to HEK293 cells co-expressing human Sulfonylurea receptor SUR1 and Inward rectifier K+ channel Kir6.2 without ATP; format: cell-based
[7] = target: T1, Sulfonylurea receptor 1, Kir6.2; assay: Inhibition of [3H]glibenclamide binding to HEK293 cells co-expressing human Sulfonylurea receptor SUR1 and Inward rectifier K+ channel Kir6.2 at high affinity state with 2 mM MgATP; format: cell-based
Beta-TC6 [8] = assay: Percentage insulin release in vitro in beta-TC6 cells; format: functional; settings: Mus musculus; method in brief: as §1
Rattus norvegicus [9] = species on record: Rattus norvegicus; assay: Inhibition of glucose-stimulated insulin release from Wistar rat islets; format: functional
Method in brief: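 Isolated rat islets held overnight in RPMI, 10% FCS, 11 mM glucose, then 10 islets/well overnight in DMEM, 10% FCS, 3 mM glucose. Run like the βTC6 assay (60 min NN buffer preincubation, 3 h with 22 mM glucose and serial dilutions) without IBMX. Insulin by in-house ELISA.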

[10] = target: T1, Sulfonylurea receptor 1, Kir6.2; assay: Inhibition of [3H]glibenclamide binding to HEK293 cells co-expressing human Sulfonylurea receptor SUR1 and Inward rectifier K+ channel Kir6.2 at low affinity state with 2 mM MgATP; format: cell-based
Rattus norvegicus [11] = species on record: Rattus norvegicus; assay: Maximum change in MAP in rat; format: functional
Method in brief: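 Anaesthetized male Sprague–Dawley rats given 3 mg/kg iv bolus (0.3 mg/kg for one compound) in 0.15% NaOH/saline via jugular cannula. Maximal percent change in mean arterial pressure over 5 min after dosing; mean ± SEM, 2–4 animals.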

[12] = Oral bioavailability in rat (Sprague-Dawley); format: ADME, organism-based; settings: in vivo; for bioavailability: Sprague-Dawley
Method in brief: (§4)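 Cassette dosing, two compounds per cassette, in Sprague–Dawley rats of about 180 g, n = 2. iv doses 0.5 or 0.89 mg/kg; oral doses 1.89 or 2.0 mg/kg. Vehicle 0.1 M potassium phosphate pH 8.0, or PEG 300 based. Heart-puncture sampling, one rat per point. Plasma levels by LC/MS/MS; noncompartmental analysis.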

Rattus norvegicus [13] = species on record: Rattus norvegicus; assay: Maximum reduction in plasma insulin in rat; format: functional; method in brief: as §2
[14] = Half life after oral administration to Sprague-Dawley rats; format: ADME, organism-based; settings: rat, in vivo; method in brief: as §4
Rattus norvegicus [15] = species on record: Rattus norvegicus; assay: Vasodilation effects on Wistar rat mesenteric arteries precontracted with phenylephrine; format: functional
Rattus norvegicus [16] = species on record: Rattus norvegicus; assay: Effective concentration required for relaxation of rat aorta rings; format: functional
Rattus norvegicus [17] = species on record: Rattus norvegicus; assay: Effective concentration required for relaxation of the rat aorta rings; format: functional
[18] = (§5) LogD for water and octanol distribution coefficient at pH 7.4; format: physicochemical
Method in brief: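 Octanol/water distribution measured by potentiometric titration, pH 10.5 to 2.0. Three titrations on one sample, with 1.00 mL then 10.00 mL octanol added before the second and third. Aqueous pKa used in refinement; combined multiset gives LogD at pH 7.4.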

[19] = Partition coefficient (logP); format: physicochemical; settings: octanol/water
[20] = Compound was evaluated for physiochemical property pKa; format: physicochemical
Method in brief: (§6)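 Potentiometric titration from pH 2 to 10.5 in 80% MeOH cosolvent. Three titrations on the same sample, with 0.15 M KCl added before the second. psKa values extrapolated to 0% cosolvent by Yasuda–Shedlovsky.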

[21] = target: T1, Sulfonylurea receptor 1, Kir6.2; assay: as §3; format: cell-based; remark: listed apart in the source
Method in brief: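 Membranes from HEK293 cells stably expressing human SUR1/Kir6.2 (100 µg/mL protein) incubated 1 h at 37 °C with 1 nM [3H]glibenclamide in 30 mM HEPES pH 7.4, here without MgCl2 and ATP. Nonspecific binding with 10 µM glipizide. Rapid filtration, scintillation counting; IC50 by one- or two-site sigmoid nonlinear regression.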

[22] = Acid dissociation constant was determined; format: ADME; method in brief: as §6
[23] = as §5; format: physicochemical; remark: listed apart in the source
Method in brief: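 Three titrations on one sample, with 1.00 mL then 10.00 mL octanol added before the second and third. Aqueous pKa used in refinement; combined multiset gives LogD at pH 7.4.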

T1 sequence (Q14654 whole entry): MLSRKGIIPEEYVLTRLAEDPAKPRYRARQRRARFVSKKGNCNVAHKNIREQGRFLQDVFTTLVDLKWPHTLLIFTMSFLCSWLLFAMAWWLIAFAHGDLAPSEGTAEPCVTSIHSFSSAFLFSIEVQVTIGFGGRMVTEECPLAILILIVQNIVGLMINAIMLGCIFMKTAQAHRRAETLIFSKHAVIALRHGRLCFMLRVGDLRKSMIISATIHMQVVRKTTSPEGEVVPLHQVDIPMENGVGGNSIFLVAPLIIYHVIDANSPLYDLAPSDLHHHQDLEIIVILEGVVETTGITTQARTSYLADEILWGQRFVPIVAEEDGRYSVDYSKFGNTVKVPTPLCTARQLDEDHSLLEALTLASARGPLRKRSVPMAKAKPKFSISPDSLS
T1 sequence (Q09428 whole entry): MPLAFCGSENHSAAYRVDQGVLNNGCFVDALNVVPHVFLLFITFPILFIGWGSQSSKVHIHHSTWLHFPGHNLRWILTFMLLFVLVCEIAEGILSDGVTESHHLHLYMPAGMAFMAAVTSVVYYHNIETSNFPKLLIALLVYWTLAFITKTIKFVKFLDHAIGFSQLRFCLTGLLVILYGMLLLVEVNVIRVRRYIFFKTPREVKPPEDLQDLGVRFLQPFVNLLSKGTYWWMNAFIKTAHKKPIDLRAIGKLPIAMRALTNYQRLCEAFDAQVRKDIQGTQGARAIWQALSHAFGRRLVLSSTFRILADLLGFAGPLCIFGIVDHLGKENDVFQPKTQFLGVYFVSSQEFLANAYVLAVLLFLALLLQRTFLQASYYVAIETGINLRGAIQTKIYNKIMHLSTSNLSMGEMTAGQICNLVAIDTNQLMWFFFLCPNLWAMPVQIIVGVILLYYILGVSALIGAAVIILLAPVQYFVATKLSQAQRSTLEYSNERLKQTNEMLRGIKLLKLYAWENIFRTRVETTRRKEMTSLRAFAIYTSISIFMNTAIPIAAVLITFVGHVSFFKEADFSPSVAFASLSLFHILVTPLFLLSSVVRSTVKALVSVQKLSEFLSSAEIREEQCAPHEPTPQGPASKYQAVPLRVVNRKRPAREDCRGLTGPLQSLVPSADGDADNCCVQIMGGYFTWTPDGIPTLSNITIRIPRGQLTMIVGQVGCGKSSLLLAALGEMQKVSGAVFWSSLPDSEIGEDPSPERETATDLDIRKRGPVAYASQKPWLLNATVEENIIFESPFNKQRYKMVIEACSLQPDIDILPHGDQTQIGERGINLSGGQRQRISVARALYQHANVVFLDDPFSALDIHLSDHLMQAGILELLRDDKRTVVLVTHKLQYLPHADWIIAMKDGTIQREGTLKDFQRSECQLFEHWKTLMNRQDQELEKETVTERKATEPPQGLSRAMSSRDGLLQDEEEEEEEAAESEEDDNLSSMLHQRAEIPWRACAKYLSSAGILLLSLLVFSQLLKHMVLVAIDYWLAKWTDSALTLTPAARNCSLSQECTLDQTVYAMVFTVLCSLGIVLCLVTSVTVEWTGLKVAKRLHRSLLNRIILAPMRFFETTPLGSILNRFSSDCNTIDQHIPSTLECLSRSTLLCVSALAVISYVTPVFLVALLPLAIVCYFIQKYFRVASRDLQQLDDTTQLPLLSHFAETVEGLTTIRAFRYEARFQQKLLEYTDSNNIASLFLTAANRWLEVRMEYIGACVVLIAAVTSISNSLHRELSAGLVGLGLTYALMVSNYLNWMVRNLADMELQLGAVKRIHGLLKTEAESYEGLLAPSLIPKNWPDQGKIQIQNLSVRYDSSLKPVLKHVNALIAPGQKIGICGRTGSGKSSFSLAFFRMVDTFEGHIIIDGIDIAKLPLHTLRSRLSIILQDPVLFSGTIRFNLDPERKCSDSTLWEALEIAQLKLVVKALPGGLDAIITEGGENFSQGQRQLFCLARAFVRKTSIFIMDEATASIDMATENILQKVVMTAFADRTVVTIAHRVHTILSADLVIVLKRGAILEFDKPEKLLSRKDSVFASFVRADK

SMILES | EC50 (Rattus norvegicus [1]) [µM] | Emax at 10 µM (Beta-TC6 [2]) [%] | EC50 [3] [µM] | IC50 (Beta-TC6 [4]) [µM] | Reduction (Rattus norvegicus [5]) [%] | Emax (Beta-TC6 [8]) [%] | IC50 (Rattus norvegicus [9]) [µM] | Change (Rattus norvegicus [11]) [%] | Reduction (Rattus norvegicus [13]) [%] | EC50 (Rattus norvegicus [15]) [µM] | further results
CCC(C)NC1=NS(=O)(=O)c2sc(Cl)cc2N1 (stereo not drawn) | 65 | 74 | 1.3 | 0.16 |  |  |  |  |  |  | 
CCC(C)(C)NC1=NS(=O)(=O)c2sc(Cl)cc2N1 | 11.8 |  | 0.2 | 0.03 | 77 | 82 | 0.02 | -34 | 87 | 29.4 | IC50 [6]: 899 µM; IC50 [7]: 0.18 µM; IC50 [10]: 375 µM; bioavailability [12]: 47%; half-life [14]: 1.65 h
CCCCCCNC1=NS(=O)(=O)c2sc(Cl)cc2N1 | 0.15 | 67 | 0.2 | 7.1 |  |  |  |  |  |  | EC50 (Rattus norvegicus [16]): 0.15 µM
O=S1(=O)NC(NC2CC2)=Nc2cc(Cl)sc21 | 28.2 | 37 | > 30 | 7.38 |  |  |  |  |  |  | 
CCCCNC1=NS(=O)(=O)c2sc(Cl)cc2N1 | 13.4 | 66 | 0.6 | 1.39 |  |  |  |  |  |  | EC50 (Rattus norvegicus [17]): 13.4 µM
NC1=NS(=O)(=O)c2sc(Cl)cc2N1 | 262 | 27 |  | 21.1 |  |  |  |  |  |  | EC50 (Rattus norvegicus [16]): 262 µM
O=S1(=O)NC(NC2CCCC2)=Nc2cc(Cl)sc21 | > 300 |  | 0.4 | 1.15 | 22 | 67 | 0.44 | 29 | 99 | 10.8 | 
CC1(NC2=NS(=O)(=O)c3sc(Cl)cc3N2)CCCC1 | 6.2 | 79 | 0.08 | 0.07 |  |  |  |  |  |  | 
CC(C)(C)NC1=NS(=O)(=O)c2sc(Cl)cc2N1 | 169 |  | 0.4 | 0.17 | 71 | 77 | 0.06 | -36 | 85 | 60.6 | IC50 [6]: 1350 µM; IC50 [7]: 0.23 µM; IC50 [10]: 393 µM
CCNC1=NS(=O)(=O)c2sc(Cl)cc2N1 | 136 | 74 | 9 | 1.9 |  |  |  |  |  |  | EC50 (Rattus norvegicus [17]): 136 µM
O=S1(=O)NC(NC2CCC2)=Nc2cc(Cl)sc21 | 27 |  | 1.4 | 0.49 | 100 | 78 | 0.05 | 5 | 100 | 38.6 | IC50 [6]: 943 µM; IC50 [7]: 0.12 µM; IC50 [10]: 146 µM; bioavailability [12]: 49%; half-life [14]: 1.88 h
CC(C)C(C)NC1=NS(=O)(=O)c2sc(Cl)cc2N1 (racemic) | 34.8 | 79 |  | 0.17 |  |  |  |  |  |  | 
CC1(NC2=NS(=O)(=O)c3sc(Cl)cc3N2)CCC1 | 6.5 |  | 0.014 | 0.02 | 76 | 91 | 0.01 | -48 | 82 | 7.2 | IC50 [6]: 859 µM; IC50 [7]: 0.003 µM; IC50 [10]: 10.8 µM
CCC(C)CNC1=NS(=O)(=O)c2sc(Cl)cc2N1 (racemic) | 20.5 | 48 | 20 | 0.15 |  |  |  |  |  |  | logD [18]: 3.14; logP [19]: 3.17; pKa [20]: 8.29
O=S1(=O)NC(NC2CCCCC2)=Nc2cc(Cl)sc21 | 6.8 | 40 | 8 | 25.6 |  |  |  |  |  |  | 
CC[C@H](C)NC1=NS(=O)(=O)c2sc(Cl)cc2N1 | 51 |  | 0.8 | 0.41 | 94 | 79 | 0.07 | -7 | 96 | 19.2 | IC50 [7]: 0.46 µM; IC50 [21]: 420 µM; IC50 [10]: 309 µM; bioavailability [12]: 49%; pKa [22]: 8.42; half-life [14]: 0.967 h
CC1=Nc2ccc(Cl)cc2S(=O)(=O)N1 [DIAZOXIDE] |  |  | 77.4 |  | 53 | 23 | 20.3 | -26 | 53 | 20.8 | EC50 (Rattus norvegicus [16]): 12.8 µM; F [12]: 154%
CCCCCCCCNC1=NS(=O)(=O)c2sc(Cl)cc2N1 | 176 | 76 | 0.5 | 1.5 |  |  |  |  |  |  | 
CC(C)[C@H](C)NC1=NS(=O)(=O)c2sc(Cl)cc2N1 | > 300 | 80 | 14 | 0.56 |  |  |  |  |  |  | 
CC(C)[C@@H](C)NC1=NS(=O)(=O)c2sc(Cl)cc2N1 | 75.3 | 62 | 0.3 | 1.01 |  |  |  |  |  |  | 
CCCC(C)NC1=NS(=O)(=O)c2sc(Cl)cc2N1 (racemic) | 83 | 56 | 41 | 0.22 |  |  |  |  |  |  | 
CC1(NC2=NS(=O)(=O)c3sc(Cl)cc3N2)CC1 [TIFENAZOXIDE] | 119 |  | 0.6 | 0.15 | 77 | 69 |  | -4 | 85 | 14.3 | 
CCC1(NC2=NS(=O)(=O)c3sc(Cl)cc3N2)CCC1 | 3.3 | 81 | 0.1 | 0.02 |  |  |  |  |  |  | 
CCCNC1=NS(=O)(=O)c2sc(Cl)cc2N1 | 64.7 | 65 | 2 | 2.4 | 16 | 65 | 0.7 | 13 | 100 | 23.3 | IC50 [6]: 924 µM; IC50 [7]: 2.27 µM; IC50 [10]: 584 µM; bioavailability [12]: 69%; pKa [22]: 8.23; logP [19]: 2.49; logD [23]: 2.42; half-life [14]: 1.2 h
CC1(NC2=NS(=O)(=O)c3sc(Cl)cc3N2)CCCCC1 | 1.4 | 62 | 1 | 5.33 |  |  |  |  |  |  | 
CC(C)CCCC(C)NC1=NS(=O)(=O)c2sc(Cl)cc2N1 (racemic) | 25.2 | 72 | 2 | 4.89 |  |  |  |  |  |  | 
CC(NC1=NS(=O)(=O)c2sc(Cl)cc2N1)C(C)(C)C (racemic) | 2 | 56 | 17 | 0.75 |  |  |  |  |  |  | 
CCC(CC)CNC1=NS(=O)(=O)c2sc(Cl)cc2N1 | 8 | 38 | > 100 | 0.24 |  |  |  |  |  |  | 
CC(C)NC1=NS(=O)(=O)c2sc(Cl)cc2N1 | 266 |  | 0.6 | 0.23 | 96 | 85 | 0.18 | -19 | 96 | 6.2 | IC50 [6]: 554 µM; IC50 [7]: 0.34 µM; IC50 [10]: 187 µM; bioavailability [12]: 65%; pKa [22]: 8.35; logP [19]: 1.84; logD [23]: 1.63; half-life [14]: 2.73 h
CCCCCC(C)NC1=NS(=O)(=O)c2sc(Cl)cc2N1 (racemic) | 2 | 36 | 0.4 | 24.9 |  |  |  |  |  |  | 
